Columns and labels:
[1] = molecular target: Cannabinoid receptor 1 (Homo sapiens, UniProt P21554); assay: Binding affinity for cannabinoid receptor 1
[2] = molecular target: Cannabinoid receptor (Homo sapiens) (UniProt P34972+P21554); assay: Selectivity of cannabinoid receptor 2 over cannabinoid receptor 1; assay type: protein assay
[3] = Binding affinity for cannabinoid receptor 2 was determined by using [35S]GTP-gamma-S, as radioligand; assay type: functional, Homo sapiens
Procedure, shortened: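 Human CB2 co-expressed with Gαi3 and β1γ2 in Sf9 cell membranes (7–14 pmol/mg receptor). Triplicate serial dilutions were incubated with membranes, 0.3 nM [35S]GTPγS and GDP in 20 mM HEPES, 100 mM NaCl, 5 mM MgCl2, 0.2% (w/v) lipid-free BSA, pH 7.4, for 30 min at 30°C. Reactions were stopped by filtration, and filters were washed 10× at room temperature with 20 mM HEPES/10 mM sodium pyrophosphate. Bound label was counted by liquid scintillation.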

[4] = molecular target: Cannabinoid receptor 2 (Homo sapiens, UniProt P34972); assay: Binding affinity for human cannabinoid receptor 2 was determined by using [3H]CP-55940 as radioligand
Chain of Cannabinoid receptor 2 (P34972 whole entry): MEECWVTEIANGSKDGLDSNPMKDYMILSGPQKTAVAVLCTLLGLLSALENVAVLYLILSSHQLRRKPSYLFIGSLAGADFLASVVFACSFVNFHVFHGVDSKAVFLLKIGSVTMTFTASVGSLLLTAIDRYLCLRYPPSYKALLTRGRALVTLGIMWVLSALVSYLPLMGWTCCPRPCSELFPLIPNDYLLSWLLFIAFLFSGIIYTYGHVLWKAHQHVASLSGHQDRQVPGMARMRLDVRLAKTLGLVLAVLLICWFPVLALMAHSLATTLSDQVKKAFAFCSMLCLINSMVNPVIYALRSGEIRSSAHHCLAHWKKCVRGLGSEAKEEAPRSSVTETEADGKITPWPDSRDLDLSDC

Chain of Cannabinoid receptor 1 (P21554 whole entry): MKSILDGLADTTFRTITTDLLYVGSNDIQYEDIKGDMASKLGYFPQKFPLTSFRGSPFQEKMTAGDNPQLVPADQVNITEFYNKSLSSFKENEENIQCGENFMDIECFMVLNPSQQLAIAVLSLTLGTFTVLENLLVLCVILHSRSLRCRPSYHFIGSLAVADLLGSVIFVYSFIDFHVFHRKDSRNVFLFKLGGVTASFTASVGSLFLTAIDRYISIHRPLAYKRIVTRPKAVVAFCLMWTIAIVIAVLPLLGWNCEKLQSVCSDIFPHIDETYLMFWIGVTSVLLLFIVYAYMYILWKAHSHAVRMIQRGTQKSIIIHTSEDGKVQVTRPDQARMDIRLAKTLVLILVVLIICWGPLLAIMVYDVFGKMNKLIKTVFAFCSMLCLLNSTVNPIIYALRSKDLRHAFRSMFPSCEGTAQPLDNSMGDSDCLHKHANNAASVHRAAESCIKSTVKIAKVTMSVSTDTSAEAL
Chain of Cannabinoid receptor (Homo sapiens) (P21554 whole entry, looked up): as the sequence (P21554 whole entry) above
Chain of Cannabinoid receptor (Homo sapiens) (P34972 whole entry, looked up): as the sequence (P34972 whole entry) above

| SMILES | Ki [1] [nM] | Selectivity [2] | Ki [3] [nM] | Ki [4] [nM] |
| --- | --- | --- | --- | --- |
| COc1ccc(S(=O)(=O)c2cc(OC)ccc2S(=O)(=O)c2ccc([C@H](C)NS(=O)(=O)Cc3ccccc3)cc2)cc1 | 79 | 0.5 | 160 |  |
| COc1ccc(S(=O)(=O)c2cc(OC)ccc2S(=O)(=O)c2ccc([C@H](C)NC(=O)C3CC3)cc2)cc1 | 10600 | 676 | 15.7 |  |
| COc1ccc(S(=O)(=O)c2ccc([C@H](C)NC(=O)C(F)(F)F)cc2)cc1 |  |  | 31 |  |
| COc1ccc(S(=O)(=O)c2cc(OC)ccc2S(=O)(=O)c2ccc([C@H](C)NC(=O)C(C)(C)C)cc2)cc1 | 2310 | 60 | 38.6 |  |
| COc1ccc(C(=O)N[C@@H](C)c2ccc(S(=O)(=O)c3ccc(OC)cc3S(=O)(=O)c3ccc(OC)cc3)cc2)cc1 | 1170 | 0.9 | 1260 |  |
| CCCCS(=O)(=O)N[C@@H](C)c1ccc(S(=O)(=O)c2ccc(OC)cc2S(=O)(=O)c2ccc(OC)cc2)cc1 | 1130 | 27 | 41 |  |
| CCCNC(=O)N[C@@H](C)c1ccc(S(=O)(=O)c2ccc(OC)cc2S(=O)(=O)c2ccc(OC)cc2)cc1 | 72100 | 145 | 495 |  |
| CCCC(=O)N[C@@H](C)c1ccc(S(=O)(=O)c2ccc(OC)cc2S(=O)(=O)c2ccc(OC)cc2)cc1 | 1170 | 189 | 6.2 |  |
| COc1ccc(S(=O)(=O)c2cc(OC)ccc2S(=O)(=O)c2ccc([C@H](C)NC(=O)C(F)(F)F)cc2)cc1 | 235 | 783 | 0.3 |  |
| COc1ccc(C(=O)c2c(C)n(CCN3CCOCC3)c3cc(I)ccc23)cc1 |  |  |  | 31.2 |
| CCS(=O)(=O)N[C@@H](C)c1ccc(S(=O)(=O)c2ccc(OC)cc2S(=O)(=O)c2ccc(OC)cc2)cc1 | 1970 | 1510 | 1 |  |
| COc1ccc(S(=O)(=O)c2cc(OC)ccc2S(=O)(=O)c2ccc([C@H](C)NS(=O)(=O)c3ccc(Cl)c(Cl)c3)cc2)cc1 | 117 | 0.05 | 2480 |  |
| COc1ccc(S(=O)(=O)c2cc(OC)ccc2S(=O)(=O)c2ccc([C@H](C)NC(=O)Nc3ccc(C)cc3)cc2)cc1 | 100000 | 125 | 802 |  |
| COc1ccc(S(=O)(=O)c2cc(OC)ccc2S(=O)(=O)c2ccc([C@H](C)NC(=O)Nc3ccc(F)cc3)cc2)cc1 | 17600 | 15 | 1140 |  |
| COc1ccc(S(=O)(=O)c2cc(OC)ccc2S(=O)(=O)c2ccc([C@H](C)NC(C)=O)cc2)cc1 | 1780 | 231 | 7.7 |  |
| COc1ccc(S(=O)(=O)c2cc(OC)ccc2S(=O)(=O)c2ccc([C@H](C)NC(=O)c3ccc(C)cc3)cc2)cc1 | 884 | 3 | 289 |  |
| COc1ccc(S(=O)(=O)c2cc(OC)ccc2S(=O)(=O)c2ccc([C@H](C)NS(=O)(=O)c3ccccc3)cc2)cc1 | 855 | 3.6 | 239 |  |
| COc1ccc(S(=O)(=O)c2cc(OC)ccc2S(=O)(=O)c2ccc([C@H](C)NS(C)(=O)=O)cc2)cc1 | 905 | 2260 | 0.4 |  |
| COc1ccc(S(=O)(=O)c2cc(OC)ccc2S(=O)(=O)c2ccc([C@H](C)NC(=O)Cc3ccccc3)cc2)cc1 | 478 | 1.2 | 412 |  |
| COc1ccc(S(=O)(=O)c2cc(OC)ccc2S(=O)(=O)c2ccc([C@H](C)NS(=O)(=O)c3ccc(C)cc3)cc2)cc1 | 1920 | 3.9 | 495 |  |
| COc1ccc(S(=O)(=O)c2cc(OC)ccc2S(=O)(=O)c2ccc([C@H](C)NC(=O)c3ccc(Cl)c(Cl)c3)cc2)cc1 | 84 | 0.5 | 167 |  |
| CCC(=O)N[C@@H](C)c1ccc(S(=O)(=O)c2ccc(OC)cc2S(=O)(=O)c2ccc(OC)cc2)cc1 | 3560 | 122 | 29 |  |
